Source: the M2OR odorant receptor database

How the values were obtained:
Details in all cases: stereoisomer not certain
[1] = biological target: T1, UniProt Q8VGC6
T1 sequence (whole entry): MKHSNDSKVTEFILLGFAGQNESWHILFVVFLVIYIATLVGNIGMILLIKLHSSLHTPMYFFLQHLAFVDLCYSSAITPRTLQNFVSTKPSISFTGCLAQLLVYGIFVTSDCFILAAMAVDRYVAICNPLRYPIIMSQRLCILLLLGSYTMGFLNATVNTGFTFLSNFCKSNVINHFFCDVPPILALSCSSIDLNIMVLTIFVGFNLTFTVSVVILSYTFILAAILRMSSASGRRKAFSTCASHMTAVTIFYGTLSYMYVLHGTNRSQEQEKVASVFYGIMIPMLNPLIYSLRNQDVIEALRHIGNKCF
In short: (§1)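 Each entry records the cell line, G-protein, co-transfected protein and tags used. Methods varied with the source, often transient luciferase assays in mammalian cell lines. A receptor–molecule pair is called responsive (active) if the original authors judged its signal statistically different from baseline and non-responsive (inactive) otherwise.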

[2] = biological target: T2, UniProt Q8VGD7
T2 sequence (whole entry): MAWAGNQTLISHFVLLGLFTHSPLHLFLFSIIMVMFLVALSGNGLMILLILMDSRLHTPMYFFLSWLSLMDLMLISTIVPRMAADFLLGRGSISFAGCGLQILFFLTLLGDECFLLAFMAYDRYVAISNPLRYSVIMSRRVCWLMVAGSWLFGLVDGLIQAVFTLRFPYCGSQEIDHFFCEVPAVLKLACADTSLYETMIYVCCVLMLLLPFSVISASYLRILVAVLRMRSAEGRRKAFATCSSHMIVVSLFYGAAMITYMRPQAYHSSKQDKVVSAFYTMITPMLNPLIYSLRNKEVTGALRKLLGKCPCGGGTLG
In short: as §1

[3] = biological target: UniProt Q8VGE3
UniProt Q8VGE3, sequence (Q8VGE3 as listed by the source): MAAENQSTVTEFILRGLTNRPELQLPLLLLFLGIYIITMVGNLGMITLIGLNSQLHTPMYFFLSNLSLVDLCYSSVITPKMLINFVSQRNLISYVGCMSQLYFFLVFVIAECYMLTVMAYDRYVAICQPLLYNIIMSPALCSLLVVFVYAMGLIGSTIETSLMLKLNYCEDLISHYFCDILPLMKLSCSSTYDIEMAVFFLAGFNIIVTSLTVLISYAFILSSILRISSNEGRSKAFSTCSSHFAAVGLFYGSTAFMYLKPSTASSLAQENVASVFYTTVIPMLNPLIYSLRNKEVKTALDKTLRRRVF
In short: as §1

[4] = biological target: T3, UniProt Q8VGH1
T3 sequence (whole entry): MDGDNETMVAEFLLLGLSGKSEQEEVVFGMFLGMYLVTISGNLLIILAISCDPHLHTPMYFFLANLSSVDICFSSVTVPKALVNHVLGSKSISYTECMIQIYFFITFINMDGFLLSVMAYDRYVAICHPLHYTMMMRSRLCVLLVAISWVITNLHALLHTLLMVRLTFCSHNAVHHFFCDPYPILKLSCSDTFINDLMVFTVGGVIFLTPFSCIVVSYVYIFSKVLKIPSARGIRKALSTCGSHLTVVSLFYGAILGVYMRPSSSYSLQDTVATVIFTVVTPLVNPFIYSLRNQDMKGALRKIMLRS
In short: as §1

[5] = biological target: T4, UniProt Q8VGJ1
T4 sequence (whole entry): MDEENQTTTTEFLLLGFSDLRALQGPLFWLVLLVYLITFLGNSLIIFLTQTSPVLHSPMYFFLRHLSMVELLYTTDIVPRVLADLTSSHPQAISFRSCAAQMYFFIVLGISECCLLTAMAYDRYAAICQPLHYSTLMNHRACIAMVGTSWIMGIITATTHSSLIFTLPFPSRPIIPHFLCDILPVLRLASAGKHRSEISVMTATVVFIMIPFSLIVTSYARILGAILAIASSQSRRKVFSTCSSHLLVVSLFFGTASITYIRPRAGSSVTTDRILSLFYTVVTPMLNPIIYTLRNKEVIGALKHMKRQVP
In short: as §1

[6] = biological target: T5, UniProt Q8VGJ5
T5 sequence (whole entry): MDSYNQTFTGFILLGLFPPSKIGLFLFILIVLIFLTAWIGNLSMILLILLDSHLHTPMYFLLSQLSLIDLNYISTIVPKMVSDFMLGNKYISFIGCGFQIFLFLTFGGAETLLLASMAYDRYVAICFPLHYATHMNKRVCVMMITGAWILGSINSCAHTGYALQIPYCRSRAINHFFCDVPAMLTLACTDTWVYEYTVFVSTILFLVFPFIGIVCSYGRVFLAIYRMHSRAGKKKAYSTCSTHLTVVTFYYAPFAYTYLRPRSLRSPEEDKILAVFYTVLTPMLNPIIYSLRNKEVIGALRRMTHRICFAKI
In short: as §1

[7] = biological target: UniProt Q8VGK6
UniProt Q8VGK6, sequence (Q8VGK6 as listed by the source): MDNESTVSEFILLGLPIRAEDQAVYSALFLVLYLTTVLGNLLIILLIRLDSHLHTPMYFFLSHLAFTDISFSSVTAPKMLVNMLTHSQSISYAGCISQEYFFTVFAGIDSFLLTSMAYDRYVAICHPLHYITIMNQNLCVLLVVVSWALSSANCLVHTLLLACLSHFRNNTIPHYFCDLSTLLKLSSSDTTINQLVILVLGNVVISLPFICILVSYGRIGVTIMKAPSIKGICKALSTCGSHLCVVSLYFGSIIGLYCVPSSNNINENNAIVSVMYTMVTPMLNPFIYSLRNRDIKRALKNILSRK
In short: as §1

[8] = biological target: T6, UniProt Q8VGL0
T6 sequence (whole entry): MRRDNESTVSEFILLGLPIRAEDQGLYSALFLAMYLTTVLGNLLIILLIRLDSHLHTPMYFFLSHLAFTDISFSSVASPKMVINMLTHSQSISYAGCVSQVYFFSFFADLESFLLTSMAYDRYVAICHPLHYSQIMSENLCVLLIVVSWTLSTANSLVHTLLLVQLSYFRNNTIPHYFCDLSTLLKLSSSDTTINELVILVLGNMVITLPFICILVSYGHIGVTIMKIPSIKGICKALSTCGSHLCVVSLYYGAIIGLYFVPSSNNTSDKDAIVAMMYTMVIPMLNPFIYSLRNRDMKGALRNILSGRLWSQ
In short: as §1

[9] = biological target: T7, UniProt Q8VGL7
T7 sequence (whole entry): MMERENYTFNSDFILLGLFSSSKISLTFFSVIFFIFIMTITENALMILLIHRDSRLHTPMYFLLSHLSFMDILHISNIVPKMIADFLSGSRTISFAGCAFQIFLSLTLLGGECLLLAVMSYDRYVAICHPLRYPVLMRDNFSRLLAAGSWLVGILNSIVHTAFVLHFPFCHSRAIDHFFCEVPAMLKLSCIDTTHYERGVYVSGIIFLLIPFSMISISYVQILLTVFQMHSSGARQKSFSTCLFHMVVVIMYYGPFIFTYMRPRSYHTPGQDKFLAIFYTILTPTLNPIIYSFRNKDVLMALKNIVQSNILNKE
In short: as §1

[10] = biological target: T8, UniProt Q8VGM2
T8 sequence (whole entry): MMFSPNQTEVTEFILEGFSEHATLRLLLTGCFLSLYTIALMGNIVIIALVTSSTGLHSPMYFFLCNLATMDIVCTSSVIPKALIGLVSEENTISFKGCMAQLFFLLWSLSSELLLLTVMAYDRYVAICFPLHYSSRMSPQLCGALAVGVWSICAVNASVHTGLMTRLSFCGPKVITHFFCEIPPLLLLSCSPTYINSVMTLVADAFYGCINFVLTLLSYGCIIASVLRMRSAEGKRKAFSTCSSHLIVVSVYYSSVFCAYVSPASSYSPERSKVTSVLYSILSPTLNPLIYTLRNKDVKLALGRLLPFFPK
In short: as §1

[11] = biological target: T9, UniProt Q8VGP6
T9 sequence (whole entry): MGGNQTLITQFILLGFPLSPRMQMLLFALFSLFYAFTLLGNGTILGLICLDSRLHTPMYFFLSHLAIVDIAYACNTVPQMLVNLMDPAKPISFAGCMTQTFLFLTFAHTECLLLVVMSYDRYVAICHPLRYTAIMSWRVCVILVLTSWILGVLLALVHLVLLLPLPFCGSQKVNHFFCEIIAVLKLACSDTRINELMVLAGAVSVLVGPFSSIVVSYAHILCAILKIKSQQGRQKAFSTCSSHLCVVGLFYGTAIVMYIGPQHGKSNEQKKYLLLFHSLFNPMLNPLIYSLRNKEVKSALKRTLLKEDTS
In short: as §1

[12] = biological target: T10, UniProt Q8VGQ3
T10 sequence (whole entry): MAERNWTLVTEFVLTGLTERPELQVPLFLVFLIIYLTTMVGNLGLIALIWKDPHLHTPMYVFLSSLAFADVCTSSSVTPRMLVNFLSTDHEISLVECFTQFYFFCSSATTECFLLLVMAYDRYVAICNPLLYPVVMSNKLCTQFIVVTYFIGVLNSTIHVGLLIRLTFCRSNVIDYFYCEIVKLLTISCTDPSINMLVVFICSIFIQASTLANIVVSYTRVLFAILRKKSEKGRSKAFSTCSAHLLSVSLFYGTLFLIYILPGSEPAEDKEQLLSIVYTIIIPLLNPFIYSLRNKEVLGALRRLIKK
In short: as §1

[13] = biological target: T11, UniProt Q8VGT4
T11 sequence (whole entry): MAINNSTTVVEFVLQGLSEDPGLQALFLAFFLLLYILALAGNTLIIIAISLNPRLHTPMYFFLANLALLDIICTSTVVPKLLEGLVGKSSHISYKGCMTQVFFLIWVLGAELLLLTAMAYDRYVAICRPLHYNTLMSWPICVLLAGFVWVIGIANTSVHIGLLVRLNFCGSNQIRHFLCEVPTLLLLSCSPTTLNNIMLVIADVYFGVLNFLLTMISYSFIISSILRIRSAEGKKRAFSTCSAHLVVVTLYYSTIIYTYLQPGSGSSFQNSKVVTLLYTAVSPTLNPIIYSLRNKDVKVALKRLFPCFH
In short: as §1

[14] = biological target: T12, UniProt Q8VGV1
T12 sequence (whole entry): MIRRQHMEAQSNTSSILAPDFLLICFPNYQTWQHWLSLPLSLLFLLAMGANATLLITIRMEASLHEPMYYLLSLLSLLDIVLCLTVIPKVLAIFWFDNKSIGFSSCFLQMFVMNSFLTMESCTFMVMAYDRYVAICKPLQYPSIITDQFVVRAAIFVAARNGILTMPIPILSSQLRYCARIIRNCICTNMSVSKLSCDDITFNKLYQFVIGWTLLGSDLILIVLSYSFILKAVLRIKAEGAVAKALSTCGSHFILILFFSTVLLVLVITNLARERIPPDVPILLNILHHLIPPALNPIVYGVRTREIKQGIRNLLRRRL
In short: as §1

[15] = biological target: T13, UniProt Q8VGX5
T13 sequence (whole entry): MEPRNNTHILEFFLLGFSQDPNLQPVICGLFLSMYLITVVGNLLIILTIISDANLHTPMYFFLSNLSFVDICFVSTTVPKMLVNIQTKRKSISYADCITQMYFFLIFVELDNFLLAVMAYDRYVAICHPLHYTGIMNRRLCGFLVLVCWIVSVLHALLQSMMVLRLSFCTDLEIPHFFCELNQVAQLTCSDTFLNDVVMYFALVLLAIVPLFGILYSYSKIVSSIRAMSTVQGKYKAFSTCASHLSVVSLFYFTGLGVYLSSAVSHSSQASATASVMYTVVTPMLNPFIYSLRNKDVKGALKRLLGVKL
In short: as §1

[16] = biological target: T14, UniProt Q8VGJ3
T14 sequence (whole entry): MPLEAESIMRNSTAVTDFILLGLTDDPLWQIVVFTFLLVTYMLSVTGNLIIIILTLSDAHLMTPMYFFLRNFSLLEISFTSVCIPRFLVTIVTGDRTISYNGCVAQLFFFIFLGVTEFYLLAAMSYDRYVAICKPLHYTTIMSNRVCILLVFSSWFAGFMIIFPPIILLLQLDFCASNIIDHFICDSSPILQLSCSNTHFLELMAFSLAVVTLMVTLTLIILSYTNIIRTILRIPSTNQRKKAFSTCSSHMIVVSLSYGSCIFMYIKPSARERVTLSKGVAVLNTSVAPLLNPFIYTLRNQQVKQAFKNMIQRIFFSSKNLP
In short: as §1

[17] = biological target: T15, UniProt Q8VGU3
T15 sequence (whole entry): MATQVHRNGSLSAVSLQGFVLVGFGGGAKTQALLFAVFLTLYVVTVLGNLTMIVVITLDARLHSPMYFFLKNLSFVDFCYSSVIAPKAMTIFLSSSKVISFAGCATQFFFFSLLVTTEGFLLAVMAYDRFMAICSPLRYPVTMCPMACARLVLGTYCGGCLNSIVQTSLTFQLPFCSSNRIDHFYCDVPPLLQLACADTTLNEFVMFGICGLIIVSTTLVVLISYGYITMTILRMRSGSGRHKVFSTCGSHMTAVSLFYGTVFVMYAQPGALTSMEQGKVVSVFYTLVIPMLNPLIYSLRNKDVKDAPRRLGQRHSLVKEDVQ
In short: as §1

[18] = biological target: T16, UniProt Q8VGV7
T16 sequence (whole entry): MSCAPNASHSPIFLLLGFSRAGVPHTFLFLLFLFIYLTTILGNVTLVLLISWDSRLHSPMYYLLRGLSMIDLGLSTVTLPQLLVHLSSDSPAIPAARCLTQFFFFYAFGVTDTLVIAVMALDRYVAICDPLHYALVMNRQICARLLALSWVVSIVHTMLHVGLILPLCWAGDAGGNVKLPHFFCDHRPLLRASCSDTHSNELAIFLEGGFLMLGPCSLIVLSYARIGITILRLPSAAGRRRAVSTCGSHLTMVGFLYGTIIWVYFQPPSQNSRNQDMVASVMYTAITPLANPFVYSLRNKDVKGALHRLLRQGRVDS
In short: as §1

[19] = biological target: T17, UniProt Q8VGW5
T17 sequence (whole entry): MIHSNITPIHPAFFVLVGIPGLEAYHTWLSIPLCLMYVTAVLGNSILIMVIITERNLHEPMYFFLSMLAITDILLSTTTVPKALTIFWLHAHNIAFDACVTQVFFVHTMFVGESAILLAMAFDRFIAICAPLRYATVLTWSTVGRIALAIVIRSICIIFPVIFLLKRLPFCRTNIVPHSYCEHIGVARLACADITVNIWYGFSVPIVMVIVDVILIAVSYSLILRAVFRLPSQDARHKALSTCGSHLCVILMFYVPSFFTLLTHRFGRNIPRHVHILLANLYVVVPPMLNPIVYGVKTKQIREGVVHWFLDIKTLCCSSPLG
In short: as §1

[20] = biological target: T18, UniProt Q8VGX3
T18 sequence (whole entry): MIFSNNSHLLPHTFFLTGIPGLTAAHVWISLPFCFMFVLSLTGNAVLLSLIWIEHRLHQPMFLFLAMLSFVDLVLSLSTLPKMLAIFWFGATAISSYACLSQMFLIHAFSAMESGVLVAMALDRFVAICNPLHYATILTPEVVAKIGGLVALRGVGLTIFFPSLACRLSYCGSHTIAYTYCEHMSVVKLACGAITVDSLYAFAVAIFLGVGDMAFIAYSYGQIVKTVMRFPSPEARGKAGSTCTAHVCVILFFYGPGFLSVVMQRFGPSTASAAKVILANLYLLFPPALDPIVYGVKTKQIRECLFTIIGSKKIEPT
In short: as §1

Measured: odorant receptor agonist call

O=c1ccc2ccccc2o1
active: [3] | [4] | [7] | [15]
not listed: [16] | [17] | [18] | [19] | [20]
inactive: all other assays above

CC(C)CN
inactive: [1]

CC1=CCC2CC1C2(C)C (configuration not stated)
inactive: [1]

CCCCCCCCO
active: [1] | [11]
not listed: [3] | [7]
inactive: all other assays above

C=CCCCCCC
inactive: [1]

COc1cc(C(=O)O)ccc1O
not listed: [3] | [7] | [19]
inactive: all other assays above

CCCOC(=O)CCC
inactive: [1]

CCCCCCO
not listed: [3] | [7]
inactive: all other assays above
